This note sets out measurements from ChEMBL document CHEMBL1125102, “Synthesis and biological evaluation of 2-styrylquinazolin-4(3H)-ones, a new class of antimitotic anticancer agents which inhibit tubulin polymerization” (J Med Chem, 1990).

The test system of test [1] is L1210. The test can be described thus: In vivo inhibition of L1210 murine leukemia cells in mice (ip) at a dose of 100 mg/kg. The class given is functional, Mus musculus. In a few lines:
(§1)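 L1210 murine leukemia in mice: tumor cells inoculated ip, drug injected ip one day later; efficacy expressed as % T/C at the stated dose.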

Test [2] relates to L1210. Kind of test: In vitro inhibition of L1210 murine leukemia cells by using MTT assay in cell culture. The class given is functional, cell-based. As to conditions: Mus musculus. The gist of the method: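 L1210 murine leukemia cells in culture; cytotoxicity measured by MTT assay, reported as IC50 in μg/mL.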
Test [3] deals with Tubulin. Kind of test: Inhibition of tubulin polymerization. The class given is functional. The gist of the method: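 Glutamate-driven assembly: purified tubulin 1.0 mg/mL (10 μM) in 1.0 M monosodium glutamate pH 6.6, 1.0 mM MgCl2, 4% (v/v) DMSO, preincubated with drug 15 min at 37 °C, chilled, GTP added, then warmed 0→37 °C in cuvettes with turbidity read-out. IC50 = drug level halving extent of polymerization, obtained graphically in triplicate experiments.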

For test [4], the system named is L1210. The test can be described thus: In vivo inhibition of L1210 murine leukemia cells in mice (ip) at a dose of 200 mg/kg. In kind it is functional, Mus musculus. In a few lines: as §1
Test [5] concerns L1210. The test can be described thus: In vivo inhibition of L1210 murine leukemia cells in mice (ip) at a dose of 50 mg/kg. In kind it is functional, Mus musculus. In a few lines: as §1
Test [6] concerns L1210. Kind of test: […]. The class given is functional, Mus musculus. The note with it: dose 150 mg/kg. In a few lines:
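Murine L1210 leukemia cells were inoculated intraperitoneally into mice. Drug was injected intraperitoneally one day after tumor inoculation. Therapeutic efficacy was read out as % T/C at the stated dose in mg/kg.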

Converted amounts (≈) assume the structure as drawn.

In turn, `Oc1ccc2nc(/C=C/c3ccccc3)nc(O)c2c1` gave a T/C in test [1] of 99%. For the same molecule, the IC50 in test [2] was 0.006 mg/L (≈ 0.0227 µM); in test [3], over 40 µM.
As to `O=c1c2cc(Cl)ccc2nc2n1NC(c1ccccc1)C2` (centres undefined), the figures for the IC50 in test [2] and in test [3] were over 1 mg/L and over 40 µM, respectively.
Molecule `Oc1nc(/C=C/c2ccccc2)nc2cc(Cl)c(F)cc12` gave a T/C in test [1] of 111%. Besides, the IC50 in test [2] is 0.007 mg/L (≈ 0.0233 µM); in test [3], over 40 µM.
Consider `Cc1cccc2nc(/C=C/c3ccccc3)nc(O)c12`, for which the T/C in test [4] amounted to 100%. Besides, the values for the IC50 in test [2] and in test [3] were 0.03 mg/L (≈ 0.114 µM) and over 40 µM, respectively.
`Nn1c(/C=C/c2ccccc2)nc2ccc(Cl)cc2c1=O`: the 50% inhibitory concentration (IC50) was over 1 mg/L in test [2] and over 40 µM in test [3]. The molecule further returned a T/C in test [5] of 90%.
In test [4], `Oc1nc(CC(c2ccccc2)N2CCOCC2)nc2ccc(Cl)cc12` (centres undefined) gave a T/C of 125%. The same molecule showed an IC50 in test [3] of over 40 µM.
In test [6], `Nc1ccccc1C(=O)Oc1ccc2nc(/C=C/c3ccccc3)nc(O)c2c1` gave a T/C of 99%. Also, the IC50 is over 1 mg/L in test [2] and over 40 µM in test [3].
In the case of `O=c1oc(/C=C/c2ccccc2)nc2c(O)nc(O)nc12`, the IC50 was over 1 mg/L in test [2] and over 40 µM in test [3]. In addition, in test [5], the T/C was 94%.
As to `O=c1[nH]c(=O)c2nc(/C=C/c3ccccc3)nc(O)c2[nH]1`, the results for the IC50 in test [2] and in test [3] were over 1 mg/L and over 40 µM, respectively. In test [5], this molecule came in with a T/C of 93%.
For the molecule `COc1ccc2c(O)nc(/C=C/c3ccccc3)nc2c1`, in test [4], the T/C was 100%. Also, the IC50 in test [2] was 0.001 mg/L (≈ 0.00359 µM); in test [3], 5.7 µM.
As to `Oc1nc(Cc2ccccc2)nc2ccc(Cl)cc12`, the results for the IC50 in test [2] and in test [3] were over 1 mg/L and over 40 µM, respectively.
In the case of `Sc1nc(/C=C/c2ccccc2)nc2ccc(Cl)cc12`, the values for the IC50 in test [2] and in test [3] were over 1 mg/L and over 40 µM, respectively. Further, the T/C in test [5] amounted to 94%.
Consider `Oc1nc(CCc2ccccc2)nc2ccc(Cl)cc12`, for which the T/C in test [4] stood at 113%. Besides, the IC50 in test [2] was determined as 0.01 mg/L (≈ 0.0351 µM); in test [3], 7.3 µM.
Take `Oc1nc(/C=C/c2ccccc2)nc2ccc(I)cc12`: the T/C in test [4] was found to be 117%. Further, the results for the IC50 in test [2] and in test [3] were 0.3 mg/L (≈ 0.802 µM) and 1.4 µM, respectively.
For `CN1CCN(C(Cc2nc(O)c3cc(Cl)ccc3n2)c2ccccc2)CC1` (centres undefined), the T/C in test [1] was found to be 100%. In addition, the IC50 in test [3] worked out at 5.3 µM.
`Oc1nc(/C=C/c2ccccc2)nc2ccc(F)cc12` registered a T/C in test [1] of 129%. Moreover, the IC50 is 0.05 mg/L (≈ 0.188 µM) in test [2] and 5.4 µM in test [3].
The corresponding values for `Oc1nc(/C=C/c2ccccc2)nc2cccc(Cl)c12` are 100%, over 1 mg/L and over 40 µM.
The molecule `O=S1(=O)N=C(/C=C/c2ccccc2)Nc2ccccc21` yielded a T/C in test [4] of 91%. Also, the IC50 in test [2] is over 1 mg/L; in test [3], over 40 µM.
For the molecule `Cn1c(/C=C/c2ccccc2)nc(=O)c2cc(Cl)ccc21`, the IC50 in test [2] was 0.04 mg/L (≈ 0.135 µM); in test [3] it was over 40 µM. In test [5], this molecule showed a T/C of 96%.
Take `Cc1nc(/C=C/c2ccccc2)nc(O)c1C`: the IC50 in test [2] was over 1 mg/L; in test [3], over 40 µM. Moreover, the T/C in test [5] is given as 89%.
With `Oc1nc(/C=C/c2ccccn2)nc2ccc(Cl)cc12`, in test [4], the T/C worked out at 91%. In addition, the IC50 in test [2] was 0.61 mg/L (≈ 2.15 µM); in test [3], over 40 µM.
